For assay [1], the system named is MCF7. The assay is described as follows: Antiproliferative activity against human MCF7 cells after 72 hrs by MTS/PMS assay. The assay is classed as functional, cell-based. As to conditions: MCF7, 72 h. In a few lines: (§1)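 Cells grown at 37 °C in humidified 5% CO2, seeded at 2000/well and left to attach overnight. Compound added at varying concentrations in DMSO (1% final) for 72 h. Viable cells read by MTS/PMS, normalized to 1% DMSO wells as 100% proliferation. IC50 taken from separate experiments run in triplicate.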

In assay [2] the test system is SK-BR-3. Nature of the assay: Antiproliferative activity against human SKBR3 cells after 72 hrs by MTS/PMS assay. Format: functional, cell-based. As to conditions: SK-BR-3, 72 h. In a few lines: as §1
Assay [3] concerns SK-BR-3. The assay is described as follows: Ratio of IC50 for human SK-BR-3 cells to IC50 for human MCF7 cells. The assay is classed as functional.
Assay [4] concerns the target Heat shock protein HSP 90-beta (Homo sapiens) (UniProt P08238). The assay is described as follows: Inhibition of HSP90 in human MCF7 cells assessed as induction of HSP90 client protein Her2 degradation after 24 hrs by Western blot analysis. The assay is classed as cell-based. The gist of the method:
(§2)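 MCF-7 cells exposed 24 h to various concentrations in DMSO (1% final) or vehicle. Cells lysed in RIPA with 1 mM PMSF, 2 mM orthovanadate and protease inhibitors, 1 h on ice, then clarified at 14000g for 10 min at 4 °C; protein by BCA. 20 μg protein run under reducing conditions, blotted to nitrocellulose, probed with specific antibodies plus HRP secondary, read by chemiluminescence; β-actin also probed.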

Assay [5] relates to MCF7. The assay is described as follows: Inhibition of heat shock response-induced increase in HSP90 protein level in human MCF7 cells at 1 to 100 uM after 24 hrs by Western blot analysis. The assay is classed as functional, cell-based.
Assay [6] addresses Heat shock protein HSP 90-beta (Homo sapiens) (UniProt P08238). Nature of the assay: Inhibition of HSP90 in human MCF7 cells assessed as induction of HSP90 client protein cRaf degradation after 24 hrs by Western blot analysis. The assay is classed as cell-based. The gist of the method: as §2

Calls of active or inactive are those of the source. The rule behind the calls is not given here.

Heat shock protein HSP 90-beta (Homo sapiens), sequence (P08238 whole entry): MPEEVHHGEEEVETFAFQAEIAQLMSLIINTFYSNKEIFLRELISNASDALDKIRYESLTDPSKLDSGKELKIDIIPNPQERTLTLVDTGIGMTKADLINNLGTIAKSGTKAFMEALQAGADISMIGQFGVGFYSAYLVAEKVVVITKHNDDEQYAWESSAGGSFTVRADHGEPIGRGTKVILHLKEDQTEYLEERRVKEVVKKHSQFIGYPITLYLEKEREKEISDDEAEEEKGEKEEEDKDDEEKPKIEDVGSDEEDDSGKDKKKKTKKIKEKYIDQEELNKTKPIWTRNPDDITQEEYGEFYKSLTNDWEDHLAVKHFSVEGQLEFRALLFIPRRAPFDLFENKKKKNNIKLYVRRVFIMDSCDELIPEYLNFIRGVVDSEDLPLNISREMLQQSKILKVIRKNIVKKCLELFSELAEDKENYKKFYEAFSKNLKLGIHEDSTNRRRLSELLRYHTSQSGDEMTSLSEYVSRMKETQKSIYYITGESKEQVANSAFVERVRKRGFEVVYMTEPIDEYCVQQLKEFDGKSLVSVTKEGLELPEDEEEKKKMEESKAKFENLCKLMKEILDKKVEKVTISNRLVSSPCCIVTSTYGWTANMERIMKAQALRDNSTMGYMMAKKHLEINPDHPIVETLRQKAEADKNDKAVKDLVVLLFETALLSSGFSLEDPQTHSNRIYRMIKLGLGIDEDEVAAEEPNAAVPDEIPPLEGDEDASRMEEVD

For the compound `CO[C@@H]1[C@@H](O)[C@@H](O)[C@H](Oc2cc(O)c3c(=O)c(NC(C)=O)coc3c2)OC1(C)C`, the IC50 in the assay on MCF7 [1] and with SK-BR-3 [2] was above 100 µM each time.

Turning to `CC(C)=CCc1c(O)cc2occ(-c3ccc4c(c3)OCO4)c(=O)c2c1O` [DERRUBONE], inhibition in the assay on MCF7 [1] was half-maximal at 11.9 µM (IC50).

As for `CC(=O)Nc1coc2cc(OC(C)=O)cc(O)c2c1=O`, the half-maximal inhibitory concentration (IC50) in the assay with MCF7 [1] is 93.7 µM; in the assay with SK-BR-3 [2] it was above 100 µM.

For `COc1cccc(-c2cc(C(=O)Nc3coc4c(C)c(O)ccc4c3=O)ccc2OC)c1`, the “Ratio IC50” value in the assay with SK-BR-3 [3] is recorded as 1.9. Moreover, the IC50 is 4.9 µM in the assay on MCF7 [1] and 44.1 µM in the assay with SK-BR-3 [2].

For `CO[C@@H]1[C@@H](O)[C@@H](O)[C@H](Oc2cc(O)c3c(=O)c(-c4ccc5c(c4)OCO5)coc3c2)OC1(C)C`, the 50% inhibitory concentration (IC50) in the assay with MCF7 [1] and with SK-BR-3 [2] was above 100 µM each time.

With `CC(=O)Nc1cc(=O)c2cc(OC(C)=O)ccc2o1`, the IC50 in the assay on MCF7 [1] and with SK-BR-3 [2] was above 100 µM each time.

For `CO[C@@H]1[C@@H](O)[C@@H](O)[C@H](Oc2ccc3c(=O)c(NC(C)=O)coc3c2)OC1(C)C`, the IC50 in the assay with MCF7 [1] and in the assay with SK-BR-3 [2] was above 100 µM each time.

For `COc1cccc(-c2cc(C(=O)Nc3coc4cc(OC(C)=O)cc(O)c4c3=O)ccc2OC)c1`, the IC50 with MCF7 [1] was determined as 5.1 µM; in the assay on SK-BR-3 [2], 3.3 µM.

With `COc1cccc(-c2cc(C(=O)Nc3coc4c(C)c(O[C@@H]5OC(C)(C)[C@H](OC)[C@@H](O)[C@H]5O)ccc4c3=O)ccc2OC)c1`, the IC50 with MCF7 [1] came to 51.6 µM; with SK-BR-3 [2] it was 46 µM.

As for `CO[C@@H]1[C@@H](O)[C@@H](O)[C@H](Oc2ccc3c(=O)c(-c4ccc5c(c4)OCO5)coc3c2C)OC1(C)C`, the IC50 in the assay on MCF7 [1] amounted to 18.4 µM; in the assay with SK-BR-3 [2] it was 21.4 µM.

With `COc1cccc(-c2cc(C(=O)Nc3coc4cc(O)cc(O)c4c3=O)ccc2OC)c1`, in the assay with SK-BR-3 [3], the “Ratio IC50” value is 1.9. Further, the half-inhibitory concentration (IC50) in the assay on MCF7 [1] is 9.7 µM; in the assay on SK-BR-3 [2] it was 21.3 µM.

For `O=c1c(-c2ccc3c(c2)OCO3)coc2cc(O)cc(O)c12`, the IC50 in the assay with MCF7 [1] is 70 µM; in the assay with SK-BR-3 [2] it was above 100 µM.

Consider `COc1cccc(-c2cc(C(=O)Nc3coc4cc(O[C@@H]5OC(C)(C)[C@H](OC)[C@@H](O)[C@H]5O)cc(O)c4c3=O)ccc2OC)c1`, for which the IC50 in the assay on MCF7 [1] was 23.6 µM; in the assay on SK-BR-3 [2], 19.4 µM.

With `CC(=O)Oc1ccc2c(=O)c(-c3ccc4c(c3)OCO4)coc2c1C`, the half-inhibitory concentration (IC50) in the assay on MCF7 [1] and with SK-BR-3 [2] was above 100 µM in each case.

Consider `COc1cccc(-c2cc(C(=O)Nc3coc4cc(OC(C)=O)ccc4c3=O)ccc2OC)c1`, for which the values for the concentration for half-maximal inhibition (IC50) with MCF7 [1] and in the assay on SK-BR-3 [2] were 9.5 µM and 18.4 µM, respectively.

For the compound `CC(=O)Nc1coc2cc(O)ccc2c1=O`, the IC50 in the assay with MCF7 [1] and in the assay with SK-BR-3 [2] was above 100 µM in each case.

Turning to `Cc1c(O)ccc2c(=O)c(-c3ccc4c(c3)OCO4)coc12`, the IC50 in the assay on MCF7 [1] and with SK-BR-3 [2] was above 100 µM throughout.

Turning to `CC(=O)Nc1coc2c(C)c(OC(C)=O)ccc2c1=O`, the IC50 in the assay with MCF7 [1] and with SK-BR-3 [2] was above 100 µM in each case.

In the case of `COc1cccc(-c2cc(C(=O)Nc3cc(=O)c4cc(O)ccc4o3)ccc2OC)c1`, the IC50 worked out at 10.5 µM in the assay with MCF7 [1] and 19.6 µM with SK-BR-3 [2].

With `COc1cccc(-c2cc(C(=O)Nc3coc4cc(O)ccc4c3=O)ccc2OC)c1`, the “Ratio IC50” value in the assay on SK-BR-3 [3] turned out to be 1.9. Besides, the IC50 in the assay with MCF7 [1] turned out to be 8.6 µM; in the assay with SK-BR-3 [2] it was 37.1 µM.

In turn, `CO[C@@H]1[C@@H](O)[C@@H](O)[C@H](Oc2ccc3cc(NC(=O)CCCCC(=O)Nc4cc5ccc(O[C@@H]6OC(C)(C)[C@H](OC)[C@@H](O)[C@H]6O)cc5oc4=O)c(=O)oc3c2)OC1(C)C` registered an IC50 with SK-BR-3 [2] of 2 µM. This lies in the single-digit micromolar range.

For `CO[C@@H]1[C@@H](O)[C@@H](O)[C@H](Oc2ccc3c(=O)c(-c4ccc5c(c4)OCO5)coc3c2)OC1(C)C`, the figures for the IC50 with MCF7 [1] and with SK-BR-3 [2] were 9.2 µM and 18 µM, respectively.

With `CC(=O)Nc1coc2cc(OC(C)=O)ccc2c1=O`, the IC50 with MCF7 [1] and in the assay on SK-BR-3 [2] was above 100 µM in each case.

`CC(=O)Oc1cc(O)c2c(=O)c(-c3ccc4c(c3)OCO4)coc2c1`: the IC50 in the assay on MCF7 [1] and in the assay on SK-BR-3 [2] was above 100 µM each time.

As for `CC(C)=CCc1cc2c(=O)c(-c3ccc4c(c3)OCO4)coc2c(C)c1O`, the half-inhibitory concentration (IC50) in the assay on MCF7 [1] is 49.2 µM; in the assay on SK-BR-3 [2], above 100 µM.

With `CC(=O)Nc1coc2c(C)c(O)ccc2c1=O`, the IC50 in the assay with MCF7 [1] and with SK-BR-3 [2] was above 100 µM each time.

Consider `COc1cccc(-c2cc(C(=O)Nc3cc(=O)c4cc(OC(C)=O)ccc4o3)ccc2OC)c1`, for which the concentration for half-maximal inhibition (IC50) in the assay on MCF7 [1] and in the assay with SK-BR-3 [2] was above 100 µM throughout.

Regarding `CC(=O)Nc1cc(=O)c2cc(O)ccc2o1`, the IC50 with MCF7 [1] and with SK-BR-3 [2] was above 100 µM in each case.

For the compound `COc1cccc(-c2cc(C(=O)Nc3coc4c(C)c(OC(C)=O)ccc4c3=O)ccc2OC)c1`, the IC50 in the assay on MCF7 [1] is 4.8 µM; in the assay with SK-BR-3 [2], 17 µM.

For `COc1cccc(-c2cc(C(=O)Nc3coc4cc(O[C@@H]5OC(C)(C)[C@H](OC)[C@@H](O)[C@H]5O)ccc4c3=O)ccc2OC)c1`, the Activity entry in assay [4] and in assay [6] was “Dose-dependent effect” in each case. Besides, the inhibition entry in the assay with MCF7 [5] is “Active”. Further, the IC50 in the assay with MCF7 [1] was 25.2 µM; with SK-BR-3 [2], 29 µM.

`CC(=O)Nc1coc2cc(O)cc(O)c2c1=O`: the IC50 with MCF7 [1] and in the assay with SK-BR-3 [2] was above 100 µM each time.

Take `COc1cccc(-c2cc(C(=O)Nc3cc(=O)c4cc(O[C@@H]5OC(C)(C)[C@H](OC)[C@@H](O)[C@H]5O)ccc4o3)ccc2OC)c1`: the IC50 in the assay on MCF7 [1] is 14.7 µM; in the assay on SK-BR-3 [2] it was 33.8 µM.

For the compound `O=c1c(-c2ccc3c(c2)OCO3)coc2cc(O)ccc12` [PSEUDOBAPTOGENIN], the IC50 with MCF7 [1] and in the assay with SK-BR-3 [2] was above 100 µM in each case.

Take `CO[C@@H]1[C@@H](O)[C@@H](O)[C@H](Oc2ccc3oc(NC(C)=O)cc(=O)c3c2)OC1(C)C`: the IC50 in the assay with MCF7 [1] and in the assay with SK-BR-3 [2] was above 100 µM throughout.

In the case of `CC(=O)Oc1ccc2c(=O)c(-c3ccc4c(c3)OCO4)coc2c1`, the IC50 in the assay with MCF7 [1] and in the assay on SK-BR-3 [2] was above 100 µM in each case.

Turning to `CC(C)=CCc1cc2c(=O)c(-c3ccc4c(c3)OCO4)coc2cc1O`, the figures for the IC50 in the assay on MCF7 [1] and in the assay on SK-BR-3 [2] were 13.1 µM and 36.5 µM, respectively.

For `CO[C@@H]1[C@@H](O)[C@@H](O)[C@H](Oc2ccc3c(=O)c(NC(C)=O)coc3c2C)OC1(C)C`, the IC50 in the assay with MCF7 [1] and in the assay on SK-BR-3 [2] was above 100 µM each time.
